Reference: PMC6034581 (Neoplasia (New York, N.Y.), 2018)

Key:
rats = conditions: cited from earlier work
C4-2 cells = experiment: MTS cell proliferation assay of in vitro cytotoxicity; type: cell-based; conditions: Homo sapiens, C4-2, 72 h, read-out: half minimal inhibitory concentration (IC50)
How it was run: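 AR-positive human prostate cancer C4-2 cells exposed for 72 hours to individual flavonoids or to a defined three-flavonoid mixture (molar ratio 1:1:2) across graded concentrations. Viability read by MTS cell proliferation assay; IC50 taken from the dose-effect curves. Data represent three or more independent experiments.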

[1] = Pharmacokinetics and bioavailability of ProFine ingredients; type: in vivo, Sprague-Dawley rats; conditions: ProFine 100 mg/kg oral gavage, rat plasma
humans = conditions: up to 1000 mg daily for several months; cited from earlier work

O=c1cc(-c2ccc(O)c(O)c2)oc2cc(O)cc(O)c12 [luteolin]
acute oral toxicity (LD50) (rats): > 5000 mg/kg | IC50 (C4-2 cells): 114 µM | maximum plasma concentration [1]: 0.44 µM

O=c1c(O)c(-c2ccc(O)c(O)c2)oc2cc(O)cc(O)c12 [quercetin]
adverse effects of human daily intakes (humans): no adverse effects
